MrgX1 agonist: human MrgX1 receptor agonism, primary screen. Q96LB2. MrgX1-HEK293 cells, Fluo-4 calcium fluorescence, agonist mode; stronger effect = higher value. B-score at 10 µM. 0.44% of 310,000 active;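 active = calcium response B-score plate-corrected fluorescence ratio at least 3 library SD, with starting fluorescence B-score inside 5 SD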
Target sequence (Q96LB2 whole entry, looked up): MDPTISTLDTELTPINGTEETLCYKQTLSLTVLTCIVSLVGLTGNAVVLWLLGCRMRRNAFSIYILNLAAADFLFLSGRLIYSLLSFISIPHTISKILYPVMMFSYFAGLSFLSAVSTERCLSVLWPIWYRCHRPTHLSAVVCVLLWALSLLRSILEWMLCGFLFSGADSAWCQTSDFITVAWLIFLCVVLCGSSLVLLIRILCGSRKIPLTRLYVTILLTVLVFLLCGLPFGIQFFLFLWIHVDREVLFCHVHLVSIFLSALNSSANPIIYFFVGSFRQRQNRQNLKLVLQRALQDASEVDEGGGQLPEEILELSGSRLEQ
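Assay system: stable human MrgX1 HEK293 cell line. Quantity: 15,000 cells per well. Schedule: cells plated overnight, dye loaded 0.5 h 37 °C, 0.5 h room temperature. Detection: Fluo-4 NW calcium-flux fluorescence, kinetic read. Read-out basis: peak-minus-minimum fluorescence over baseline, converted to B scores. Control set: positive and negative control wells on each plate.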
RGS4 block: human RGS4 inhibition; HEK293 M3R/RGS4 inducible, Fluo-4 calcium flux; stronger effect = higher value; triggered by carbachol at its EC20; B-score at 10 µM; 0.45% of 310,000 active;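 active = B-score, a plate-corrected calcium signal, over three deviations above library mean, with baseline fluorescence within five deviations of library mean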;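 also: RGS4 expression induced by doxycycline in cells with stable M3 receptor; B-score is computed from the integrated fluorescence ratio over baseline after carbachol; higher B-score means a larger calcium signal and so more RGS4 inhibition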
Target sequence (P49798 whole entry, looked up): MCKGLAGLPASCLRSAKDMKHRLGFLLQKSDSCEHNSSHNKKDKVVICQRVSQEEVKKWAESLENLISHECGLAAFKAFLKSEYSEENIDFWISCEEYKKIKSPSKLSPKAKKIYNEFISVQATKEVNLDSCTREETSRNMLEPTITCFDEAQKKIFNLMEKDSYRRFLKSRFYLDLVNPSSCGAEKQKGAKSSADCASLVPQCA
MrgX1 PAM: human MrgX1 positive allosteric modulation, primary screen. B-score at 10 µM. 0.63% of 310,000 active. MrgX1-HEK293, Fluo-4 calcium flux, FDSS; stronger effect = higher value. AID 588675. Q96LB2;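 active = plate-corrected calcium response at least 3 library SD above typical, normal starting fluorescence, not activating the receptor alone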;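 also: compound read alongside a low EC10 to EC30 dose of BAM8-22 agonist; peak minus trough fluorescence over baseline measured at the second addition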
RGS4 act: potentiators or activators of RGS4 | HEK293 M3R/inducible RGS4, carbachol calcium flux Fluo4; stronger effect = lower value | B-score at 10 µM | 0.92% of 310,000 active;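 active = B-score of the integrated calcium signal more than 4 SD below the library mean, with starting fluorescence not abnormally high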;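 also: negative B-score means reduced calcium response which marks RGS4 activation or potentiation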
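test system = HEK293 cells with stable M3R and inducible RGS4 | schedule = recording 10 s baseline at 1 Hz, 100 s post-agonist | technique = Fluo4-AM (2 µM) calcium-flux fluorescence, kinetic read | measure = Agonist-evoked peak-minus-minimum fluorescence over baseline, integrated ratio, B score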
MrgX1 antag: antagonists of human MrgX1 receptor. Q96LB2. MRGX1-HEK293 calcium flux, Fluo-4, BAM8-22 antagonism; stronger effect = lower value. B-score at 10 µM. 1.3% of 310,000 active. AID 588676;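 active = calcium-response B-score plate-corrected more than 3 library SD below zero, starting fluorescence within 5 deviations, no agonist response on first addition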;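 also: peak minus trough fluorescence over baseline after final BAM8-22 challenge near maximal dose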
* hit, by the source's call; i = inactive; . = no result given; ! = not confirmed by another sample. Compounds with a hit are over-represented: about 3.5% of the library has one in this group of screens.

SMILES | MrgX1 agonist | RGS4 block | MrgX1 PAM | RGS4 act | MrgX1 antag
COC(=O)c1cccc(C23CC4(C2)[C@H](CN(Cc2cccnc2)[C@@H]4c2ccccc2)C3c2ccccc2)c1 (stereo partly specified) | i | i | i | i | i
COc1ccc(-c2csc(NC(C)c3nc4cc(C(=O)NCCCO)ccc4n3Cc3ccc(C)cc3)n2)cc1 (stereo unspecified) | i | i | i | i | i
Cc1ccc(SCCSc2nc(C)cc(=O)[nH]2)cc1 | i | i | i | i | i
O=C1C2C3C=CC(C4CC34)C2C(=O)N1/N=C/c1ccc(-c2ccc(Cl)cc2[N+](=O)[O-])o1 (stereo unspecified) | i | i | i | -8.5* | i
CCCc1sc(N/N=C/c2ccccn2)nc1-c1ccc(F)cc1 | i | 6.5* | i | i | i
COC(=O)C1=C(C)NC(=O)C1(NC(=O)c1cccnc1)C(F)(F)F (stereo unspecified) | i | i | i | i | i
CC(C)(C)c1ccc(-n2ncc3c2CCCC3NC(=O)c2ccncc2)cc1 (stereo unspecified) | i | i | i | -8.9* | i
COc1cc(/C=C/C(=O)O)cc(S(=O)(=O)Nc2cccc(SC)c2)c1OC | i | i | i | i | -6.3*
COc1cccc(NC(=S)N2CCN(S(=O)(=O)c3ccccc3)CC2)c1 | i | i | i | i | i
CCOC(=O)c1ccc(CNCc2ccc(Br)cc2)cc1 | i | i | i | i | i
COc1ccc(S(=O)(=O)Cc2ccc(C(=O)N3CCN(c4cc(Cl)ccc4C)CC3)o2)cc1 | i | i | i | -8.2* | i
Cc1ccc(C(=O)NN2C(=O)/C(=C/c3cn(C)c4ccccc34)SC2=S)cc1 | i | . | i | . | -4.8*
CCn1c2ccc(C)cc2c2nnc(SCCN3CCCCC3)nc21 | i | i | i | i | i
O=C(O)c1cc2c([nH]c1=O)CCCC2 | i | i | i | i | i
CCOC(=O)c1ccc(Nc2nc(N)c3cc(OC)c(OC)cc3n2)cc1 | i | i | i | i | i
Cc1ccc(-n2nc3c(=O)n(CCCC(=O)NCc4ccccc4Cl)nc(C)c3c2C)cc1 | i | i | i | i | -6.5*
CCc1ccc(N2CC(O)(c3cccs3)[N+]3=C2SCCC3)cc1 (stereo unspecified) | i | i | i | -7.5* | i
COc1ccc(Cl)cc1C(=O)NNC(=S)NC(=O)c1cc(-c2ccc(Cl)cc2)nc2ccccc12 | i | i | i | -8.4* | -7.3*
O=C(c1ccccc1)c1ccc(OCCn2cnc3ccccc3c2=O)cc1 | i | i | i | i | i
O=C(CSc1nnc(COc2ccc(Cl)cc2)o1)NC1CC2CCC1C2 (stereo unspecified) | i | i | i | i | -4.7*
Cc1ccccc1N/N=C/c1c(C)nc2ccccn12 | i | i | 8.5* | i | i
CCOc1ccc(-n2ccnc(SCC(=O)NCCc3ccccc3)c2=O)cc1 | i | i | i | i | i
CCOC(=O)NN1C(=O)c2ccccc2NC1c1ccccc1 (stereo unspecified) | i | i | i | i | -4.5*
COc1cc(N2C(=O)C=CC2=O)c(OC)cc1Cl | i | i | i | -7.1* | i
CC1(C)CC(=O)C2=C(C1)OC(N)=C(C#N)C2c1ccoc1 (stereo unspecified) | i | i | i | i | i
SMILES | MrgX1 agonist | RGS4 block | MrgX1 PAM | RGS4 act | MrgX1 antag
CCOc1ccc(-c2[nH]ncc2-c2csc(C)n2)c(O)c1 | i | i | i | i | i
CC(OC(=O)c1ccccc1Br)C(=O)Nc1nc(-c2cccc([N+](=O)[O-])c2)cs1 (stereo unspecified) | i | i | i | i | -5.5*
COc1ccc(C(=O)C/C(=C\C(=O)c2ccc(C)cc2)c2ccccc2)cc1 | i | i | i | -7.1* | -5.6*
CC(C)(C)N(Cc1ccccc1)C(=O)COC(=O)CN1C(=O)NC2(CCCC2)C1=O | i | i | i | i | i
Clc1ccc(CSc2snnc2-c2ccccc2)cc1 | i | i | i | -7.2* | i
Cc1ccc(/C=C2/NC(=O)N(Cc3ccccc3F)C2=O)s1 | i | i | i | i | -7.5*
c1ccc(OCCCCN2CCCCC2)cc1 | i | i | i | i | i
O=[N+]([O-])c1ccc(O)c(-c2cc(C(F)(F)F)nc(-c3ccccc3)n2)c1 | i | i | i | i | -5.6*
CC12CCC(C/C1=N\OC(=O)c1c(F)cccc1F)C2(C)C (stereo unspecified) | 54* | i | i | i | i
O=C1NCC(c2ccccc2)C1C(=O)N/N=C/c1ccc(Cl)s1 (stereo unspecified) | 31* | i | i | i | i
CCC(C)Nc1nc(N)c([N+](=O)[O-])c(NCCO)n1 (stereo unspecified) | i | i | 17* | i | i
Cc1cc(Cl)c2oc(C(=O)N3CCN(C(=O)c4ccco4)CC3)c(C)c2c1 | i | i | i | i | i
Cc1nc2scc(-c3ccccc3)c2c(=O)n1N=C1C=CC(=O)C=C1 | . | i | . | -7.7* | .
CCCC(O)(CCN1CCCCC1)c1ccc(OCC)cc1 (stereo unspecified) | i | i | i | i | i
N#C/C(=C/c1ccc(-c2cc(C(=O)O)cc(C(=O)O)c2)o1)c1nc2ccccc2s1 | 27* | i | i | i | i
Cc1c(CCOC(=O)c2ccc([N+](=O)[O-])cc2)sc[n+]1CC(=O)c1ccccc1 | i | i | i | i | i
Nc1c(C(=O)N/N=C/c2ccccc2Cl)oc2nc(-c3ccccc3)cc(-c3ccco3)c12 | i | i | i | i | -7.7*
COC(=O)C1=NN(C(=O)c2ccc(Cl)cc2)C(O)(c2ccccc2)C1 (stereo unspecified) | 39* | i | i | i | i
Cc1ccc(C)c(S(=O)(=O)N2CCN(C(=O)C3CCN(c4ncnc5sc(C)c(C)c45)CC3)CC2)c1 | i | i | i | i | i
CCc1ccccc1NC(=O)CN(c1ccc(OC)cc1OC)S(=O)(=O)c1ccccc1 | i | i | i | i | i
Cc1ccc(C(=O)NC2(O)C(=O)c3ccccc3C2=O)cc1C | i | i | i | i | i
CSc1ccc2c(c1)C(N1CCN(C)CC1)Cc1ccccc1S2 (stereo unspecified) | i | i | i | -7.4*! | i
c1ccc2c(c1)OCC(c1csc3ncnc(N4CCCCC4)c13)O2 (stereo unspecified) | i | i | i | i | i

Source: PubChem BioAssay
